Test results taken from ChEMBL document CHEMBL1773028, “Pentasaccharide resin glycosides from Ipomoea pes-caprae” (2011).
Calls of active or inactive are those of the source. The rule behind the calls is not given here.

Key:
NCI/ADR-RES [1] = assay: Cytotoxicity against multidrug-resistance human MCF7/ADR cells after 48 hrs by MTT assay; type: functional, cell-based
In short: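 MCF-7/ADR cells grown in DMEM with 10% FBS, trypsinized, seeded at 4.5 × 10^4 cells/mL and held 24 h at 37 °C, 5% CO2. Compounds added in DMSO over 400 to 1 μg/mL. MTT read-out after 48 h exposure. Triplicate.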

NCI/ADR-RES [2] = assay: Reversal fold, ratio of IC50 for doxorubicin alone to IC50 for doxorubicin in presence of compound in human MCF7/ADR cells after 48 hrs by MTT assay; type: functional
In short: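 MCF-7/ADR cells seeded at 4.5 × 10^3 per well. Doxorubicin serially diluted 0.008–25 μg/mL, with or without 5 μg/mL sample; verapamil 5 μg/mL as positive control. MTT after 48 h. Doxorubicin IC50 computed relative to untreated cells (100%). RF = IC50 doxorubicin alone / IC50 with sample. Triplicate.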

| Structure (SMILES) | Activity (NCI/ADR-RES [1]) | Ratio IC50 (NCI/ADR-RES [2]) |
| --- | --- | --- |
| CCCCCCCCCCCC(=O)O[C@H]1[C@H](O[C@@H]2[C@H]3OC(=O)CCCCCCCCC[C@H](CCCCC)O[C@@H]4O[C@H](C)[C@H](O)[C@H](O)[C@H]4O[C@H](O[C@H]2C)[C@@H]3O)O[C@@H](C)[C@H](O[C@@H]2O[C@@H](C)[C@H](OC(=O)C(C)C)[C@@H](OC(=O)/C=C/c3ccccc3)[C@H]2O)[C@H]1O[C@@H]1O[C@@H](C)[C@H](O)[C@@H](O)[C@H]1O [PESCAPREIN XXV] | inactive | 2.1 |
| CCCCC[C@H]1CCCCCCCCCC(=O)O[C@H]2[C@@H](O)[C@H](O[C@H]3[C@H](O1)O[C@H](C)[C@H](O)[C@@H]3O)O[C@@H](C)[C@@H]2O[C@@H]1O[C@@H](C)[C@H](O[C@@H]2O[C@@H](C)[C@H](OC(=O)[C@@H](C)CC)[C@@H](OC(=O)/C=C/c3ccccc3)[C@H]2O)[C@@H](O[C@@H]2O[C@@H](C)[C@H](O)[C@@H](O)[C@H]2O)[C@H]1OC(=O)[C@@H](C)CC [PESCAPREIN XXVII] | inactive | 1.9 |
| CCCCCCCCCCCC(=O)O[C@H]1[C@H](O[C@@H]2[C@H]3OC(=O)CCCCCCCCC[C@H](CCCCC)O[C@@H]4O[C@H](C)[C@H](O)[C@H](O)[C@H]4O[C@H](O[C@H]2C)[C@@H]3O)O[C@@H](C)[C@H](O[C@@H]2O[C@@H](C)[C@H](OC(=O)[C@@H](C)CC)[C@@H](O)[C@H]2OC(=O)/C=C/c2ccccc2)[C@H]1O[C@@H]1O[C@@H](C)[C@H](O)[C@@H](O)[C@H]1O [PESCAPREIN XXI] | inactive | 1.5 |
| CCCCCCCCCC(=O)O[C@H]1[C@H](O[C@@H]2[C@@H](O)[C@H]3OC(=O)CCCCCCCCC[C@H](CCCCC)O[C@@H]4O[C@H](C)[C@H](O)[C@H](O)[C@H]4O[C@@H]3O[C@H]2C)O[C@@H](C)[C@H](O[C@@H]2O[C@@H](C)[C@H](O)[C@@H](OC(=O)[C@@H](C)CC)[C@H]2O)[C@H]1O[C@@H]1O[C@@H](C)[C@H](O)[C@@H](O)[C@H]1O [PESCAPREIN XXX] | inactive | 2.3 |
| CCCCCC(=O)O[C@H]1[C@H](O[C@@H]2[C@@H](O)[C@H]3OC(=O)CCCCCCCCC[C@H](CCCCC)O[C@@H]4O[C@H](C)[C@H](O)[C@H](O)[C@H]4O[C@@H]3O[C@H]2C)O[C@@H](C)[C@H](O[C@@H]2O[C@@H](C)[C@H](OC(=O)[C@@H](C)CC)[C@@H](OC(=O)/C=C/c3ccccc3)[C@H]2O)[C@H]1O[C@@H]1O[C@@H](C)[C@H](O)[C@@H](O)[C@H]1O [PESCAPREIN XXIX] | inactive | 3.2 |
| COc1ccc(CCN(C)CCCC(C#N)(c2ccc(OC)c(OC)c2)C(C)C)cc1OC (centres undefined) [VERAPAMIL] | – | 21 |
| CCCCCCCC(=O)O[C@H]1[C@H](O[C@@H]2[C@H]3OC(=O)CCCCCCCCC[C@H](CCCCC)O[C@@H]4O[C@H](C)[C@H](O)[C@H](O)[C@H]4O[C@H](O[C@H]2C)[C@@H]3O)O[C@@H](C)[C@H](O[C@@H]2O[C@@H](C)[C@H](OC(=O)[C@@H](C)CC)[C@@H](OC(=O)/C=C/c3ccccc3)[C@H]2O)[C@H]1O[C@@H]1O[C@@H](C)[C@H](O)[C@@H](O)[C@H]1O [PESCAPREIN XXVIII] | inactive | 2.3 |
| CCCCCCCCCC(=O)O[C@H]1[C@H](O[C@@H]2[C@H]3OC(=O)CCCCCCCCC[C@H](CCCCC)O[C@@H]4O[C@H](C)[C@H](O)[C@H](O)[C@H]4O[C@H](O[C@H]2C)[C@@H]3O)O[C@@H](C)[C@H](O[C@@H]2O[C@@H](C)[C@H](OC(=O)C(C)C)[C@@H](OC(=O)/C=C/c3ccccc3)[C@H]2O)[C@H]1O[C@@H]1O[C@@H](C)[C@H](O)[C@@H](O)[C@H]1O [PESCAPREIN XXVI] | inactive | 3.7 |
| CCCCCCCCCC(=O)O[C@H]1[C@H](O[C@@H]2[C@H]3OC(=O)CCCCCCCCC[C@H](CCCCC)O[C@@H]4O[C@H](C)[C@H](O)[C@H](O)[C@H]4O[C@H](O[C@H]2C)[C@@H]3O)O[C@@H](C)[C@H](O[C@@H]2O[C@@H](C)[C@H](OC(=O)[C@@H](C)CC)[C@@H](OC(=O)/C=C/c3ccccc3)[C@H]2O)[C@H]1O[C@@H]1O[C@@H](C)[C@H](O)[C@@H](O)[C@H]1O [PESCAPREIN XXIII] | inactive | 2.9 |
| CCCCCCCCCC(=O)O[C@H]1[C@H](O[C@@H]2[C@H]3OC(=O)CCCCCCCCC[C@H](CCCCC)O[C@@H]4O[C@H](C)[C@H](O)[C@H](O)[C@H]4O[C@H](O[C@H]2C)[C@@H]3O)O[C@@H](C)[C@H](O[C@@H]2O[C@@H](C)[C@H](OC(=O)[C@@H](C)CC)[C@@H](O)[C@H]2OC(=O)/C=C/c2ccccc2)[C@H]1O[C@@H]1O[C@@H](C)[C@H](O)[C@@H](O)[C@H]1O [PESCAPREIN XXIV] | inactive | 1.8 |
